# Test results: ChEMBL document CHEMBL3865830, “Multifunctional diamine AGE/ALE inhibitors with potential therapeutical properties against Alzheimer's disease” (Eur J Med Chem, 2016)
# Tested on: not listed separately
# Assay: Metal chelating activity of compound assessed as compound-Cu2+ complex formation at 0.02 mM after 10 mins in presence of CuSO4.5H2O by complexometric indicator murexide based UV-Vis spectrophotometric analysis
# Format: physicochemical
# Details: 20 µM
# Procedure, shortened: (§1)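 Compound (0.02-2 mM) incubated with CuSO4 (120 µM) for 10 min at rt, in 10 mM hexamine/HCl with 10 mM KCl (pH 5.0), or in buffer/MeOH 75:25 for poorly soluble compounds. Murexide added, 1 min more. The A485/A520 ratio gives free Cu2+ from a CuSO4 calibration curve (0-125 µM). % chelation is taken by difference from the no-compound control; triplicates.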
row,Activity [%],Structure (SMILES)
1,3.25,Cl.Cl.NCC(N)C(=O)N1CCNCC1 (stereo unspecified)
2,3.22,CCCCN1CCN(C(=O)C(N)CN)CC1.Cl.Cl (stereo unspecified)
3,10.33,Cl.Cl.NCC(N)CC(=O)N1CCN(C(=O)CCn2cccc(O)c2=O)CC1 (stereo unspecified)

# Tested on: not listed separately
# Assay: Reactive carbonyl species trapping activity of compound assessed as MGO adduct formation at 10 mM preincubated for 24 hrs with MGO measured after 0.25 hrs by LCMS analysis
# Format: physicochemical
# Details: 10000 µM
row,Activity [%],Structure (SMILES)
1,59,CCCCN1CCN(C(=O)C(N)CN)CC1.Cl.Cl (stereo unspecified)
2,99,Cl.Cl.NCC(N)CC(=O)N1CCN(C(=O)CCn2cccc(O)c2=O)CC1 (stereo unspecified)

# Tested on: not listed separately
# Assay: Antioxidant activity assessed as inhibition of AAPH-induced peroxyl radical generation measured as trolox equivalent at 10 uM preincubated for 30 mins followed by AAPH addition measured evey 60 secs for 60 cycles by ORAC-FL assay
# Format: functional
# Details: in the assay text read “90 secs” for “60 secs”
# Procedure, shortened: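 Fluorescein (12 nM) preincubated with compound (1-20 µM) or Trolox standard (1-50 µM) in D-PBS, at least 30 min at 37 °C. Reaction started with AAPH (30 mM). Fluorescence (ex 485/em 520 nm) read every 90 s for 60 cycles. Net AUC is converted to Trolox equivalents via the Trolox calibration line. Values are reported at 10 µM, from at least three independent experiments in triplicate.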
row,Structure (SMILES),Activity (umolequiv/umol)
1,Cl.Cl.NCC(N)C(=O)N1CCNCC1 (stereo unspecified),0
2,Cl.Cl.NCC(N)CC(=O)N1CCN(C(=O)CCn2cccc(O)c2=O)CC1 (stereo unspecified),0.58

# Tested on: not listed separately
# Assay: Metal chelating activity of compound assessed as compound-Cu2+ complex formation at 0.05 mM after 10 mins in presence of CuSO4.5H2O by complexometric indicator murexide based UV-Vis spectrophotometric analysis
# Format: physicochemical
# Details: 50 µM
# Procedure, shortened: as §1
row,Activity [%],Structure (SMILES)
1,7.07,Cl.Cl.NCC(N)C(=O)N1CCNCC1 (stereo unspecified)
2,10.28,CCCCN1CCN(C(=O)C(N)CN)CC1.Cl.Cl (stereo unspecified)
3,18.5,Cl.Cl.NCC(N)CC(=O)N1CCN(C(=O)CCn2cccc(O)c2=O)CC1 (stereo unspecified)

# Tested on: not listed separately
# Assay: Reactive carbonyl species trapping activity of compound assessed as MGO adduct formation at 10 mM preincubated for 24 hrs with MGO measured after 1 hr by LCMS analysis
# Format: physicochemical
# Details: 10000 µM
row,Activity [%],Structure (SMILES)
1,37,Cl.Cl.NCC(N)C(=O)N1CCNCC1 (stereo unspecified)
2,70,CCCCN1CCN(C(=O)C(N)CN)CC1.Cl.Cl (stereo unspecified)
3,99,Cl.Cl.NCC(N)CC(=O)N1CCN(C(=O)CCn2cccc(O)c2=O)CC1 (stereo unspecified)

# Organism: Rattus norvegicus
# Assay: Cytotoxicity against rat […] PC12 cells assessed as reduction in cell viability at 10 to 100 uM after 24 hrs by WST8-based CCK8 assay
# Format: toxicity
# Details: pc-12, 24 h
# Procedure, shortened: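 PC12 Adh cells (rat pheochromocytoma-derived) grown in F-12K with 2.5% FBS, 15% horse serum and pen/strep at 37 °C, 5% CO2. Seeded at 5×10^3 cells/well; treated at 80% confluency with 10 or 100 µM for 24 h. 10% DMSO served as positive cytotoxicity control. CCK-8 added for 1 h at 37 °C, absorbance read at 450 nm. Viability given as % of untreated cells; at least three experiments in triplicate.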
row,Structure (SMILES),Activity
1,Cl.Cl.NCC(N)C(=O)N1CCNCC1 (stereo unspecified),Non-Toxic
2,Cl.Cl.NCC(N)CC(=O)N1CCN(C(=O)CCn2cccc(O)c2=O)CC1 (stereo unspecified),Toxic

# Tested on: not listed separately
# Assay: Metal chelating activity of compound assessed as compound-Cu2+ complex formation at 0.1 mM after 10 mins in presence of CuSO4.5H2O by complexometric indicator murexide based UV-Vis spectrophotometric analysis
# Format: physicochemical
# Details: 100 µM
# Procedure, shortened: as §1
row,Activity [%],Structure (SMILES)
1,13.97,Cl.Cl.NCC(N)C(=O)N1CCNCC1 (stereo unspecified)
2,16.55,CCCCN1CCN(C(=O)C(N)CN)CC1.Cl.Cl (stereo unspecified)
3,30.74,Cl.Cl.NCC(N)CC(=O)N1CCN(C(=O)CCn2cccc(O)c2=O)CC1 (stereo unspecified)

# Tested on: not listed separately
# Assay: Metal chelating activity of compound assessed as compound-Cu2+ complex formation at 2 mM after 10 mins in presence of CuSO4.5H2O by complexometric indicator murexide based UV-Vis spectrophotometric analysis
# Format: physicochemical
# Details: 2000 µM
# Procedure, shortened: as §1
row,Activity [%],Structure (SMILES)
1,62.15,Cl.Cl.NCC(N)C(=O)N1CCNCC1 (stereo unspecified)
2,62.53,CCCCN1CCN(C(=O)C(N)CN)CC1.Cl.Cl (stereo unspecified)
3,78.98,Cl.Cl.NCC(N)CC(=O)N1CCN(C(=O)CCn2cccc(O)c2=O)CC1 (stereo unspecified)

# Tested on: not listed separately
# Assay: Reactive carbonyl species trapping activity of compound assessed as MDA adduct formation at 10 mM preincubated for 24 hrs with MDA measured after 5 hrs by LCMS analysis
# Format: physicochemical
# Details: 10000 µM
row,Activity [%],Structure (SMILES)
1,100,Cl.Cl.NCC(N)C(=O)N1CCNCC1 (stereo unspecified)
2,77,CCCCN1CCN(C(=O)C(N)CN)CC1.Cl.Cl (stereo unspecified)
3,92,Cl.Cl.NCC(N)CC(=O)N1CCN(C(=O)CCn2cccc(O)c2=O)CC1 (stereo unspecified)

# Tested on: not listed separately
# Assay: Metal chelating activity of compound assessed as compound-Cu2+ complex formation at 1 mM after 10 mins in presence of CuSO4.5H2O by complexometric indicator murexide based UV-Vis spectrophotometric analysis
# Format: physicochemical
# Details: 1000 µM
# Procedure, shortened: as §1
row,Activity [%],Structure (SMILES)
1,51.61,Cl.Cl.NCC(N)C(=O)N1CCNCC1 (stereo unspecified)
2,53.27,CCCCN1CCN(C(=O)C(N)CN)CC1.Cl.Cl (stereo unspecified)
3,75.14,Cl.Cl.NCC(N)CC(=O)N1CCN(C(=O)CCn2cccc(O)c2=O)CC1 (stereo unspecified)

# Tested on: not listed separately
# Assay: Metal chelating activity of compound assessed as compound-Cu2+ complex formation at 0.5 mM after 10 mins in presence of CuSO4.5H2O by complexometric indicator murexide based UV-Vis spectrophotometric analysis
# Format: physicochemical
# Details: 500 µM
# Procedure, shortened: as §1
row,Activity [%],Structure (SMILES)
1,40.27,Cl.Cl.NCC(N)C(=O)N1CCNCC1 (stereo unspecified)
2,43.56,CCCCN1CCN(C(=O)C(N)CN)CC1.Cl.Cl (stereo unspecified)
3,68.5,Cl.Cl.NCC(N)CC(=O)N1CCN(C(=O)CCn2cccc(O)c2=O)CC1 (stereo unspecified)

# Tested on: not listed separately
# Assay: Reactive carbonyl species trapping activity of compound assessed as MDA adduct formation at 10 mM preincubated for 24 hrs with MDA measured after 1 hr by LCMS analysis
# Format: physicochemical
# Details: 10000 µM
row,Activity [%],Structure (SMILES)
1,100,Cl.Cl.NCC(N)C(=O)N1CCNCC1 (stereo unspecified)
2,87,Cl.Cl.NCC(N)CC(=O)N1CCN(C(=O)CCn2cccc(O)c2=O)CC1 (stereo unspecified)

# Tested on: not listed separately
# Assay: Reactive carbonyl species trapping activity of compound assessed as MDA adduct formation at 10 mM preincubated for 24 hrs with MDA measured after 0.25 hrs by LCMS analysis
# Format: physicochemical
# Details: 10000 µM
row,Activity [%],Structure (SMILES)
1,100,Cl.Cl.NCC(N)C(=O)N1CCNCC1 (stereo unspecified)
2,62,CCCCN1CCN(C(=O)C(N)CN)CC1.Cl.Cl (stereo unspecified)
3,75,Cl.Cl.NCC(N)CC(=O)N1CCN(C(=O)CCn2cccc(O)c2=O)CC1 (stereo unspecified)

# Tested on: not listed separately
# Assay: Reactive carbonyl species trapping activity of compound assessed as MGO adduct formation at 10 mM preincubated for 24 hrs with MGO measured after 5 hrs by LCMS analysis
# Format: physicochemical
# Details: 10000 µM
row,Activity [%],Structure (SMILES)
1,51,Cl.Cl.NCC(N)C(=O)N1CCNCC1 (stereo unspecified)
2,93,CCCCN1CCN(C(=O)C(N)CN)CC1.Cl.Cl (stereo unspecified)
3,99,Cl.Cl.NCC(N)CC(=O)N1CCN(C(=O)CCn2cccc(O)c2=O)CC1 (stereo unspecified)

# Tested on: not listed separately
# Assay: Metal chelating activity of compound assessed as compound-Cu2+ complex formation at 0.08 mM after 10 mins in presence of CuSO4.5H2O by complexometric indicator murexide based UV-Vis spectrophotometric analysis
# Format: physicochemical
# Details: 80 µM
# Procedure, shortened: as §1
row,Activity [%],Structure (SMILES)
1,10.65,Cl.Cl.NCC(N)C(=O)N1CCNCC1 (stereo unspecified)
2,14.87,CCCCN1CCN(C(=O)C(N)CN)CC1.Cl.Cl (stereo unspecified)
3,27.53,Cl.Cl.NCC(N)CC(=O)N1CCN(C(=O)CCn2cccc(O)c2=O)CC1 (stereo unspecified)

# Tested on: not listed separately
# Assay: Reactive carbonyl species trapping activity of compound assessed as MDA adduct formation at 10 mM preincubated for 24 hrs with MDA measured after 0.5 hrs by LCMS analysis
# Format: physicochemical
# Details: 10000 µM
row,Activity [%],Structure (SMILES)
1,100,Cl.Cl.NCC(N)C(=O)N1CCNCC1 (stereo unspecified)
2,65,CCCCN1CCN(C(=O)C(N)CN)CC1.Cl.Cl (stereo unspecified)

# Tested on: not listed separately
# Assay: Reactive carbonyl species trapping activity of compound assessed as MDA adduct formation at 10 mM preincubated for 24 hrs with MDA measured after 24 hrs by LCMS analysis
# Format: physicochemical
# Details: 10000 µM
row,Activity [%],Structure (SMILES)
1,100,Cl.Cl.NCC(N)C(=O)N1CCNCC1 (stereo unspecified)
2,62,CCCCN1CCN(C(=O)C(N)CN)CC1.Cl.Cl (stereo unspecified)
3,91,Cl.Cl.NCC(N)CC(=O)N1CCN(C(=O)CCn2cccc(O)c2=O)CC1 (stereo unspecified)

# Tested on: not listed separately
# Assay: Reactive carbonyl species trapping activity of compound assessed as MGO adduct formation at 10 mM preincubated for 24 hrs with MGO measured after 15 mins by LCMS analysis
# Format: physicochemical
# Details: 0.25 h, 10000 µM
row,Activity [%],Structure (SMILES)
1,59,CCCCN1CCN(C(=O)C(N)CN)CC1.Cl.Cl (stereo unspecified)
2,99,Cl.Cl.NCC(N)CC(=O)N1CCN(C(=O)CCn2cccc(O)c2=O)CC1 (stereo unspecified)

# Tested on: not listed separately
# Assay: Reactive carbonyl species trapping activity of compound assessed as MGO adduct formation at 10 mM preincubated for 24 hrs with MGO measured after 24 hrs by LCMS analysis
# Format: physicochemical
# Details: 10000 µM
row,Activity [%],Structure (SMILES)
1,82,Cl.Cl.NCC(N)C(=O)N1CCNCC1 (stereo unspecified)
2,100,CCCCN1CCN(C(=O)C(N)CN)CC1.Cl.Cl (stereo unspecified)
3,99,Cl.Cl.NCC(N)CC(=O)N1CCN(C(=O)CCn2cccc(O)c2=O)CC1 (stereo unspecified)

# Tested on: not listed separately
# Assay: Metal chelating activity of compound assessed as compound-Cu2+ complex formation at 200 uM after 10 mins in presence of CuSO4.5H2O by complexometric indicator murexide based UV-Vis spectrophotometric analysis
# Format: physicochemical
# Details: not given
# Procedure, shortened: as §1
row,Activity [%],Structure (SMILES)
1,23.6,Cl.Cl.NCC(N)C(=O)N1CCNCC1 (stereo unspecified)
2,27.68,CCCCN1CCN(C(=O)C(N)CN)CC1.Cl.Cl (stereo unspecified)
3,50.25,Cl.Cl.NCC(N)CC(=O)N1CCN(C(=O)CCn2cccc(O)c2=O)CC1 (stereo unspecified)

# Tested on: not listed separately
# Assay: Reactive carbonyl species trapping activity of compound assessed as MGO adduct formation at 10 mM preincubated for 24 hrs with MGO measured after 0.5 hrs by LCMS analysis
# Format: physicochemical
# Details: 10000 µM
row,Activity [%],Structure (SMILES)
1,33,Cl.Cl.NCC(N)C(=O)N1CCNCC1 (stereo unspecified)
2,97,Cl.Cl.NCC(N)CC(=O)N1CCN(C(=O)CCn2cccc(O)c2=O)CC1 (stereo unspecified)
